Assay results: ChEMBL document CHEMBL1142242, “Indanylacetic acid derivatives carrying 4-thiazolyl-phenoxy tail groups, a new class of potent PPAR alpha/gamma/delta pan agonists: synthesis, structure-activity relationship, and in vivo efficacy” (J Med Chem, 2007)
pEC50: −log10 of the molar value.

Legend:
[1] = target: T1, Peroxisome proliferator-activated receptor alpha (Homo sapiens, UniProt Q07869); assay: Agonist activity at human PPAR alpha by FRET assay; type: functional
T1 sequence (Q07869 whole entry): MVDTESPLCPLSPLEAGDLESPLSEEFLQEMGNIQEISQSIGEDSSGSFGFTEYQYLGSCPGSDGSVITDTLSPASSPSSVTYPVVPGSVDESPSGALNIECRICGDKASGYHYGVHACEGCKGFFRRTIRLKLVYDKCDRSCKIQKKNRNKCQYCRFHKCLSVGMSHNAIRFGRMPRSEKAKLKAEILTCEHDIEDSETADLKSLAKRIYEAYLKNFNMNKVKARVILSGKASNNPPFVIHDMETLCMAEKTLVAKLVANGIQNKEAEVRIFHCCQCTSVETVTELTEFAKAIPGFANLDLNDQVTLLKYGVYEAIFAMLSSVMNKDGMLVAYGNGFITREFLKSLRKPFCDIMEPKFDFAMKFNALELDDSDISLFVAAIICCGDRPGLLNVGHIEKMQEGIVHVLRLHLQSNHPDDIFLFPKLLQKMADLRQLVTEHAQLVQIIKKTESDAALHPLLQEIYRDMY
Method in brief: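 Human PPARα ligand binding domain (GST-tagged) association with biotin-labeled co-activator CBP; Eu-labeled anti-GST antibody and streptavidin-APC; incubated 2 h at rt in buffer with or without compound; fluorescence read at 615 or 655 nm emission, 340 nm excitation.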

[2] = target: T2, Peroxisome proliferator-activated receptor gamma (Mus musculus, UniProt P37238); assay: Agonist activity at PPAR gamma in mouse 3T3L1 cells assessed as increase in insulin receptor by IRBA; type: functional, cell-based, 3T3-L1
T2 sequence (P37238 whole entry): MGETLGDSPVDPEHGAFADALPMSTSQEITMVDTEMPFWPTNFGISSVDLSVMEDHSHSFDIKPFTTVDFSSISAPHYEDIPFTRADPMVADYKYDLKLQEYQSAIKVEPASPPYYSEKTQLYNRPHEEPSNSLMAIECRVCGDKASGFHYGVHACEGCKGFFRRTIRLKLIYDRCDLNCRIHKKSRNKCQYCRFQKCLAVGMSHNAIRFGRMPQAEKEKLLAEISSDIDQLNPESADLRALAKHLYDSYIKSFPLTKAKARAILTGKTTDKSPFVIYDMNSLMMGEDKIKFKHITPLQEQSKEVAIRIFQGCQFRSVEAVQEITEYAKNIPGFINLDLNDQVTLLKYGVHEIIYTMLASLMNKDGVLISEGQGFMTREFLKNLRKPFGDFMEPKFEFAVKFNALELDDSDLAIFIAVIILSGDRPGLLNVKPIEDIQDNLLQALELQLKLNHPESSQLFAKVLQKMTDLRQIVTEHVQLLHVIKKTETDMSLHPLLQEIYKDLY

[3] = target: T3, Peroxisome proliferator-activated receptor delta (Homo sapiens, UniProt Q03181); assay: Agonist activity at human PPAR delta by FRET assay; type: functional
T3 sequence (Q03181 whole entry): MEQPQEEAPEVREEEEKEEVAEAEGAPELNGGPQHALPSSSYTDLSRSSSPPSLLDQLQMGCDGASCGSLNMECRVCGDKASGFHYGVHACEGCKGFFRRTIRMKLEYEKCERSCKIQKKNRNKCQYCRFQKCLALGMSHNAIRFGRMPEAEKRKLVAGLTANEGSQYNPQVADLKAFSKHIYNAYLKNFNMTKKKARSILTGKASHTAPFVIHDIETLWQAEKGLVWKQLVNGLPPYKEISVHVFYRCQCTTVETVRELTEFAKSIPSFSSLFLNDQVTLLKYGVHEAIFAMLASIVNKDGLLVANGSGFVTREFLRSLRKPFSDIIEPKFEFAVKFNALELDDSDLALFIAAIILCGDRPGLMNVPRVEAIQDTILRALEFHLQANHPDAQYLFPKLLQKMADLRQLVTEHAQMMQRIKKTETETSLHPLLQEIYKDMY

## COc1cc(-c2nc(C)cs2)ccc1OCCCOc1ccc2c(c1)CC[C@H]2CC(=O)O
[1]
  pEC50: 6.57
[2]
  pEC50: 6.02
[3]
  pEC50: 8.57

## O=C(O)C[C@@H]1CCc2cc(OCCCOc3ccc4cc[nH]c4c3)ccc21
[1]
  pEC50: < 5.00
[2]
  pEC50: < 5.00
[3]
  pEC50: 7.72

## O=C(O)C[C@@H]1CCc2cc(OCCCOc3ccc(-c4cccnc4)cc3)ccc21
[1]
  pEC50: 5.77
[2]
  pEC50: 6.26
[3]
  pEC50: 8.64

## COc1cc(-c2nc(C)c(C)s2)ccc1OCCCOc1ccc2c(c1)CC[C@H]2CC(=O)O
[1]
  pEC50: 7.08
[2]
  pEC50: 7.48
[3]
  pEC50: 8.40

## COc1csc(-c2ccc(OCCCOc3ccc4c(c3)CC[C@H]4CC(=O)O)cc2)n1
[1]
  pEC50: 5.24
[2]
  pEC50: 6.52
[3]
  pEC50: 8.89

## CC(=O)c1sc(-c2ccc(OCCCOc3ccc4c(c3)CC[C@H]4CC(=O)O)cc2)nc1C
[1]
  pEC50: 5.60
[2]
  pEC50: 6.32
[3]
  pEC50: 8.16

## O=C(O)C[C@@H]1CCc2cc(OCCCOc3ccc(-c4ccsc4)cc3)ccc21
[1]
  pEC50: < 5.00
[2]
  pEC50: 6.19
[3]
  pEC50: 8.23

## CCCc1cc(-c2nc(OCC)c(C)s2)ccc1OCCCOc1ccc2c(c1)CC[C@H]2CC(=O)O
[1]
  pEC50: 7.21
[2]
  pEC50: 7.47
[3]
  pEC50: 8.49

## CCCc1cc(-c2nc(OC(C)C)cs2)ccc1OCCCOc1ccc2c(c1)CC[C@H]2CC(=O)O
[1]
  pEC50: 7.33
[2]
  pEC50: 7.35
[3]
  pEC50: 8.64

## COc1cc(C)ccc1OCCCOc1ccc2c(c1)CC[C@H]2CC(=O)O
[1]
  pEC50: < 5.00
[2]
  pEC50: 5.78
[3]
  pEC50: 8.12

## COc1cc(C#N)ccc1OCCCOc1ccc2c(c1)CC[C@H]2CC(=O)O
[1]
  pEC50: 5.12
[2]
  pEC50: 6.15
[3]
  pEC50: 7.85

## Cc1c(OCCCOc2ccc3c(c2)CC[C@H]3CC(=O)O)ccc2[nH]ccc12
[1]
  pEC50: < 5.00
[2]
  pEC50: 5.16
[3]
  pEC50: 6.54

## Cc1ccc(OCCCOc2ccc3c(c2)CC[C@H]3CC(=O)O)c(C)c1
[1]
  pEC50: 5.03
[2]
  pEC50: 5.66
[3]
  pEC50: 8.34

## CCCc1c(OCCCOc2ccc3c(c2)CC[C@H]3CC(=O)O)ccc2c(C)noc12
[1]
  pEC50: < 5.00
[2]
  pEC50: 6.76
[3]
  pEC50: 8.68

## O=C(O)C[C@@H]1CCc2cc(OCCCOc3ccc4[nH]ccc4c3)ccc21
[1]
  pEC50: < 5.00
[2]
  pEC50: 5.74
[3]
  pEC50: 7.62

## CCOc1nc(-c2ccc(OCCCOc3ccc4c(c3)CC[C@H]4CC(=O)O)c(OC)c2)sc1C
[1]
  pEC50: 6.82
[2]
  pEC50: 6.75
[3]
  pEC50: 8.22

## CCCc1cc(-c2nccs2)ccc1OCCCOc1ccc2c(c1)CC[C@H]2CC(=O)O
[1]
  pEC50: 6.95
[2]
  pEC50: 7.32
[3]
  pEC50: 8.80

## Cc1cc(-c2nc(C(F)(F)F)ns2)ccc1OCCCOc1ccc2c(c1)CC[C@H]2CC(=O)O
[1]
  pEC50: 6.28
[2]
  pEC50: 6.80
[3]
  pEC50: 8.47

## O=C(O)C[C@@H]1CCc2cc(OCCCOc3ccc(OC(F)(F)F)cc3)ccc21
[1]
  pEC50: 5.17
[2]
  pEC50: 5.99
[3]
  pEC50: 7.89
